What was measured:
[1] = biological target: Proto-oncogene tyrosine-protein kinase Src (Homo sapiens) (UniProt P12931); conditions: 10 nM
[2] = biological target: T1, Ephrin type-B receptor 4 (Homo sapiens) (UniProt P54760); assay: Inhibition of EphB4 at 10 nM
T1 sequence (whole entry): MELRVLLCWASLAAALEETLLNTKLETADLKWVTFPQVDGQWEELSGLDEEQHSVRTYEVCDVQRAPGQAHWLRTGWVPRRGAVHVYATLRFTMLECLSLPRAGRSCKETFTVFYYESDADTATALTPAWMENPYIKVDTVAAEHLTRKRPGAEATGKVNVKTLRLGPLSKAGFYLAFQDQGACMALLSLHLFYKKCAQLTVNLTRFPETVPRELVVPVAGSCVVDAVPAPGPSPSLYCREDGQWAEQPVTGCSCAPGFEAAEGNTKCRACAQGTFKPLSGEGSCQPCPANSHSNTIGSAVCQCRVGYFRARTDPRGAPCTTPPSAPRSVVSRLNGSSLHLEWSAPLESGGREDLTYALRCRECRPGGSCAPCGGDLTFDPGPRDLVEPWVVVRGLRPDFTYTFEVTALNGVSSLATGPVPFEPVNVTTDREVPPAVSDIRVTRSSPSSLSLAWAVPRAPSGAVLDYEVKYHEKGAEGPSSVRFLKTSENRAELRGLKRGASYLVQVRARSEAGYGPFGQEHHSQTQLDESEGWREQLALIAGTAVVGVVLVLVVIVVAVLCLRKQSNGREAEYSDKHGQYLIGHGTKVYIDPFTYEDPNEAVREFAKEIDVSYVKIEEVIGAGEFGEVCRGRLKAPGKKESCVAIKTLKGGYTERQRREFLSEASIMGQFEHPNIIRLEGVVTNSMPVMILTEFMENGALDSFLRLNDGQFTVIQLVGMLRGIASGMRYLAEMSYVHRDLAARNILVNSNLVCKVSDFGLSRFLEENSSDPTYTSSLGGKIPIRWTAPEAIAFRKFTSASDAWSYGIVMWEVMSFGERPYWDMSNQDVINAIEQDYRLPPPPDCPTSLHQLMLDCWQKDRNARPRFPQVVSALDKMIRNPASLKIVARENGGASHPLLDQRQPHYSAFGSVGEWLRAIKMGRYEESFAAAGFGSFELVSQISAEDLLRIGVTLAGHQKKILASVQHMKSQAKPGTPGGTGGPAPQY
How it was run: (§1)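 Part of a 21-kinase inhibition panel, tested at a single inhibitor concentration of 10 nM.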

[3] = biological target: Ephrin type-A receptor 2 (Homo sapiens) (UniProt P29317); assay: Inhibition of EphA2 at 10 nM
How it was run: as §1

[4] = biological target: Hepatocyte growth factor receptor (Homo sapiens) (UniProt P08581); assay: Inhibition of Met kinase at 10 nM
How it was run: as §1

[5] = biological target: Activated CDC42 kinase 1 (Homo sapiens) (UniProt Q07912); assay: Inhibition of ACK at 10 nM
How it was run: (§2)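 Single-concentration test at 10 nM within a panel of 21 kinases.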

[6] = biological target: T2, Tyrosine-protein kinase Tec (Homo sapiens) (UniProt P42680); assay: Inhibition of TEC at 10 nM
T2 sequence (whole entry): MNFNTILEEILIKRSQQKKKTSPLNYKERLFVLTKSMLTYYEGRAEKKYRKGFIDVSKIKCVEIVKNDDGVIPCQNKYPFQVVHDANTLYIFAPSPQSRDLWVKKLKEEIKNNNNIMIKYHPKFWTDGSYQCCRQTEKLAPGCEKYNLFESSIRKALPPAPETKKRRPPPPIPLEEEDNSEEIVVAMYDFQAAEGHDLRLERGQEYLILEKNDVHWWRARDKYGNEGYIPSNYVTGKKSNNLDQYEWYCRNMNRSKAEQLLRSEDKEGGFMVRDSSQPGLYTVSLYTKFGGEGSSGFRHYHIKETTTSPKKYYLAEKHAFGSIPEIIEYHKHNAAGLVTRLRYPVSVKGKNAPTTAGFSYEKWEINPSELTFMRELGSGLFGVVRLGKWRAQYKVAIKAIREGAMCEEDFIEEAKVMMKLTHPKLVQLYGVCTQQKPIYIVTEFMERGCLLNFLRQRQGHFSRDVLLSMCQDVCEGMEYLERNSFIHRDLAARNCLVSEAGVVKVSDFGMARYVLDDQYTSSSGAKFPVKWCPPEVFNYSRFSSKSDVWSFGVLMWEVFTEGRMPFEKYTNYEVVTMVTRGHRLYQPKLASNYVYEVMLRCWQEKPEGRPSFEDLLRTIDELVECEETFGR
How it was run: as §1

[7] = biological target: T3, Tyrosine-protein kinase receptor TYRO3 (Homo sapiens) (UniProt Q06418); assay: Inhibition of TYRO3 at 10 nM
T3 sequence (whole entry): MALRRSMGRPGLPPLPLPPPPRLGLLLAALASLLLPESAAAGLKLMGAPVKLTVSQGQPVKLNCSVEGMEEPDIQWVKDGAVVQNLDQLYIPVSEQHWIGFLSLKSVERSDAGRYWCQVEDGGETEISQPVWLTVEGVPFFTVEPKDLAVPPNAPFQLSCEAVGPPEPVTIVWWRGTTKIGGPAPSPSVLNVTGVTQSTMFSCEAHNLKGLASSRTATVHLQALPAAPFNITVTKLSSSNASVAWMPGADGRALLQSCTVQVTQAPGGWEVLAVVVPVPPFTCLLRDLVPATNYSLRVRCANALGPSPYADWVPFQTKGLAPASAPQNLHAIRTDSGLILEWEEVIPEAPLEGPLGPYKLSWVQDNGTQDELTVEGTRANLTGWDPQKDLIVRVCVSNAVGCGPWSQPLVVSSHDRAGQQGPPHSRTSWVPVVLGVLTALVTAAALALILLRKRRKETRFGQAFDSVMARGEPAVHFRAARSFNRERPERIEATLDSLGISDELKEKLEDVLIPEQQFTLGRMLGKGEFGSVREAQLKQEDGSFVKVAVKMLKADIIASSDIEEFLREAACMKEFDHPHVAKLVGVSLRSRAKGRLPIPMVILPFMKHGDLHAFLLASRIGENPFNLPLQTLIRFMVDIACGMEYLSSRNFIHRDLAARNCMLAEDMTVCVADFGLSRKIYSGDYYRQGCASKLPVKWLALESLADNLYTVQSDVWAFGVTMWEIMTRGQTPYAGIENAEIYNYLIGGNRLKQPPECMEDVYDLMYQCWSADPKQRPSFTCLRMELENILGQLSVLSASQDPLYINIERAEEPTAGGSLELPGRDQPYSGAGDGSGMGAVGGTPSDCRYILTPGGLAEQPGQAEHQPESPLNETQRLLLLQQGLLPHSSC
How it was run: as §2

[8] = biological target: Receptor-type tyrosine-protein kinase FLT3 (Homo sapiens) (UniProt P36888); assay: Inhibition of FLT3; conditions: concentration not given here
[9] = biological target: Tyrosine-protein kinase CSK (Homo sapiens) (UniProt P41240); assay: Inhibition of CSK at 10 nM
How it was run: as §1

[10] = biological target: Platelet-derived growth factor receptor alpha (Homo sapiens) (UniProt P16234); assay: Inhibition of PDGFRalpha at 10 nM
How it was run: as §1

cells [11] = conditions: Homo sapiens, M-07e
[12] = biological target: Vascular endothelial growth factor receptor 2 (Homo sapiens) (UniProt P35968); assay: Inhibition of KDR at 10 nM
How it was run: as §1

K562 = assay: cells; conditions: Homo sapiens
cells [13] = conditions: Homo sapiens
[14] = biological target: T4, Tyrosine-protein kinase JAK3 (Homo sapiens) (UniProt P52333); assay: Inhibition of JAK3 at 10 nM
T4 sequence (whole entry): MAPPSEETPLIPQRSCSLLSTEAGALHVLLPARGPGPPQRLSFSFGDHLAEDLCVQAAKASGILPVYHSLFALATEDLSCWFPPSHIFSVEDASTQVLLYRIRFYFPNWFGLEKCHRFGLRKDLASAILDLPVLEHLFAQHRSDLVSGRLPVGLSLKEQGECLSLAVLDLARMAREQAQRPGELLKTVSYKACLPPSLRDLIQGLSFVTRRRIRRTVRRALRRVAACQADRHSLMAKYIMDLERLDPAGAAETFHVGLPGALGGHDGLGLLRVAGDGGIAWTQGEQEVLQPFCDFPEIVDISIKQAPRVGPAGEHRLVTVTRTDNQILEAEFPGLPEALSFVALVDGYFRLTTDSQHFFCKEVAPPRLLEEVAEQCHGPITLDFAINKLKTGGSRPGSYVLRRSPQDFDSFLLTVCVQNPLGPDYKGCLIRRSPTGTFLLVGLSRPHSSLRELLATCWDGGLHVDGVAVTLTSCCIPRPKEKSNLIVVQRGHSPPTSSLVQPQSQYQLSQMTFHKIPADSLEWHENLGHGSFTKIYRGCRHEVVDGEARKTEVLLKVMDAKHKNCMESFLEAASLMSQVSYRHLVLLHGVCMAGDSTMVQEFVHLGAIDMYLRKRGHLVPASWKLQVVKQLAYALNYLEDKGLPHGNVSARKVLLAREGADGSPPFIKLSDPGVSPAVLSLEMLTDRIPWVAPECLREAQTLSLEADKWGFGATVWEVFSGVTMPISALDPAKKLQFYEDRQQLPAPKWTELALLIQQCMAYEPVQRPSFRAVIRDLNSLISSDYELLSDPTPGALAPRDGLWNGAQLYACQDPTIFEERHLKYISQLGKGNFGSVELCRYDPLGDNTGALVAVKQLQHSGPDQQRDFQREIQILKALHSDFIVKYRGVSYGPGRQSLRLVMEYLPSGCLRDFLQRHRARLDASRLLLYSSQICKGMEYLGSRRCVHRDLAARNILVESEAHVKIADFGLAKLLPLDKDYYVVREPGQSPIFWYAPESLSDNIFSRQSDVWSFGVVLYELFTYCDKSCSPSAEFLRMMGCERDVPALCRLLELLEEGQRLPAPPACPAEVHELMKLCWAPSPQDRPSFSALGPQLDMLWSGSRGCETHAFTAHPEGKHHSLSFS
How it was run: as §2

Mus musculus [15] = assay: Toxicity in B6D2F1 mouse at 0.1 mg/kg, iv; type: organism-based; set-up: dose 0.1 mg/kg, route intravenous; conditions: in vivo
Mus musculus [16] = assay: Biodistribution in tumor of human K562 cells xenografted iv dosed mouse; type: ADME, organism-based; conditions: in vivo
How it was run: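 Three athymic mice carried subcutaneous K562 xenografts in the right shoulder. [18F] tracer (14 ± 1 MBq, 375 ± 25 µCi) was formulated in 5% BSA in saline, sterile filtered and given by tail vein. MicroPET imaging started 60 min post-injection with a 15 min exposure. Tumor uptake was expressed as % injected dose by region-of-interest analysis.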

Chain of Proto-oncogene tyrosine-protein kinase Src (Homo sapiens) (P12931 2-536 limits assumed): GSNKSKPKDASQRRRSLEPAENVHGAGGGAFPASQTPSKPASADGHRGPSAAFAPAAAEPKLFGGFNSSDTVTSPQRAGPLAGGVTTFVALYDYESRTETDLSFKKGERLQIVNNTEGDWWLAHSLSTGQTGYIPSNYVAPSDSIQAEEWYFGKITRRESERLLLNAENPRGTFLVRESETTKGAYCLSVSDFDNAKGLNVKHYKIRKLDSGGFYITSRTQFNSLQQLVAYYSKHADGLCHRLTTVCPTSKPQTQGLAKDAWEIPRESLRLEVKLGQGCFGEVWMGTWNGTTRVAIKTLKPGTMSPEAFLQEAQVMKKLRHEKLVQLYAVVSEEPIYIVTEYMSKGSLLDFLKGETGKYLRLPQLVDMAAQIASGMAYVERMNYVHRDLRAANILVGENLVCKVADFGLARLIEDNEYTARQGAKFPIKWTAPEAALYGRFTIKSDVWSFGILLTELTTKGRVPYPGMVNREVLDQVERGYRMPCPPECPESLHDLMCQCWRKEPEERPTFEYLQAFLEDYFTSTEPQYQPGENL
Chain of Ephrin type-A receptor 2 (Homo sapiens) (P29317 whole entry): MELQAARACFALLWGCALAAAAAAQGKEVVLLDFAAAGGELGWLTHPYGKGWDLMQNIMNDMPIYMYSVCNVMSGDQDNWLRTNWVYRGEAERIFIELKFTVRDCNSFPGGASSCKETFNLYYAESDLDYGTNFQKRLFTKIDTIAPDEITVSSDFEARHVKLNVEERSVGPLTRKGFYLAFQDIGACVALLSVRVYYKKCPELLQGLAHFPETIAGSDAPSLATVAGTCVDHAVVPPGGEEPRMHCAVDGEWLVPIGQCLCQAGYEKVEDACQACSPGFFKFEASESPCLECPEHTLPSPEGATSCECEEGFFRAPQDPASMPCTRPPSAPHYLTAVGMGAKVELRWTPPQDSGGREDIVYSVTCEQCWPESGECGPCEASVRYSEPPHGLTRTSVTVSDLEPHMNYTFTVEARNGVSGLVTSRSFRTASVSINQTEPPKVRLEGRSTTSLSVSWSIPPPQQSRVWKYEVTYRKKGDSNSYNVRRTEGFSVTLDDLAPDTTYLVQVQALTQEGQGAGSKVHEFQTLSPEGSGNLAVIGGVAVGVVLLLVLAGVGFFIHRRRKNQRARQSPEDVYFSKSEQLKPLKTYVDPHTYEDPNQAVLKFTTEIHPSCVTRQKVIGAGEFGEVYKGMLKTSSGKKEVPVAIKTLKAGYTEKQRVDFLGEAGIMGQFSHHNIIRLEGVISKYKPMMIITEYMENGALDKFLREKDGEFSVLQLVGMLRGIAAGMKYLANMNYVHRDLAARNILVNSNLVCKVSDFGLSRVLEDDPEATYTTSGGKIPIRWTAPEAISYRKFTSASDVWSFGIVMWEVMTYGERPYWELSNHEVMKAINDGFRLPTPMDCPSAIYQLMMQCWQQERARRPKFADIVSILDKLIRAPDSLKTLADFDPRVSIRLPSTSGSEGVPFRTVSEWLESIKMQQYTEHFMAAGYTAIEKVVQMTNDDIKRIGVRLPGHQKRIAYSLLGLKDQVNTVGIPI
Chain of Tyrosine-protein kinase CSK (Homo sapiens) (P41240 2-450 limits assumed): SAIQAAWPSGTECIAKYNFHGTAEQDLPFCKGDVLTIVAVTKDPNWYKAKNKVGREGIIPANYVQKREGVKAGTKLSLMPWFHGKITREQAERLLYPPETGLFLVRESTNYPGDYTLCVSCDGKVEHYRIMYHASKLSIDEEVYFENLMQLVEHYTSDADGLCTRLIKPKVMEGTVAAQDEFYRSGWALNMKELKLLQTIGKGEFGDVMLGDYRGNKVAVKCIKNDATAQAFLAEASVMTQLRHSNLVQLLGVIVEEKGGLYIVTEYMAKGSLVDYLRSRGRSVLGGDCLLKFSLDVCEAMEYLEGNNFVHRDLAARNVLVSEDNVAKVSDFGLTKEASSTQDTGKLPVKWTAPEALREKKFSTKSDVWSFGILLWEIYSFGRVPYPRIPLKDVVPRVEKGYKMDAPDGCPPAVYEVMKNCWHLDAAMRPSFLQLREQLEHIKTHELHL
Chain of Hepatocyte growth factor receptor (Homo sapiens) (P08581 whole entry): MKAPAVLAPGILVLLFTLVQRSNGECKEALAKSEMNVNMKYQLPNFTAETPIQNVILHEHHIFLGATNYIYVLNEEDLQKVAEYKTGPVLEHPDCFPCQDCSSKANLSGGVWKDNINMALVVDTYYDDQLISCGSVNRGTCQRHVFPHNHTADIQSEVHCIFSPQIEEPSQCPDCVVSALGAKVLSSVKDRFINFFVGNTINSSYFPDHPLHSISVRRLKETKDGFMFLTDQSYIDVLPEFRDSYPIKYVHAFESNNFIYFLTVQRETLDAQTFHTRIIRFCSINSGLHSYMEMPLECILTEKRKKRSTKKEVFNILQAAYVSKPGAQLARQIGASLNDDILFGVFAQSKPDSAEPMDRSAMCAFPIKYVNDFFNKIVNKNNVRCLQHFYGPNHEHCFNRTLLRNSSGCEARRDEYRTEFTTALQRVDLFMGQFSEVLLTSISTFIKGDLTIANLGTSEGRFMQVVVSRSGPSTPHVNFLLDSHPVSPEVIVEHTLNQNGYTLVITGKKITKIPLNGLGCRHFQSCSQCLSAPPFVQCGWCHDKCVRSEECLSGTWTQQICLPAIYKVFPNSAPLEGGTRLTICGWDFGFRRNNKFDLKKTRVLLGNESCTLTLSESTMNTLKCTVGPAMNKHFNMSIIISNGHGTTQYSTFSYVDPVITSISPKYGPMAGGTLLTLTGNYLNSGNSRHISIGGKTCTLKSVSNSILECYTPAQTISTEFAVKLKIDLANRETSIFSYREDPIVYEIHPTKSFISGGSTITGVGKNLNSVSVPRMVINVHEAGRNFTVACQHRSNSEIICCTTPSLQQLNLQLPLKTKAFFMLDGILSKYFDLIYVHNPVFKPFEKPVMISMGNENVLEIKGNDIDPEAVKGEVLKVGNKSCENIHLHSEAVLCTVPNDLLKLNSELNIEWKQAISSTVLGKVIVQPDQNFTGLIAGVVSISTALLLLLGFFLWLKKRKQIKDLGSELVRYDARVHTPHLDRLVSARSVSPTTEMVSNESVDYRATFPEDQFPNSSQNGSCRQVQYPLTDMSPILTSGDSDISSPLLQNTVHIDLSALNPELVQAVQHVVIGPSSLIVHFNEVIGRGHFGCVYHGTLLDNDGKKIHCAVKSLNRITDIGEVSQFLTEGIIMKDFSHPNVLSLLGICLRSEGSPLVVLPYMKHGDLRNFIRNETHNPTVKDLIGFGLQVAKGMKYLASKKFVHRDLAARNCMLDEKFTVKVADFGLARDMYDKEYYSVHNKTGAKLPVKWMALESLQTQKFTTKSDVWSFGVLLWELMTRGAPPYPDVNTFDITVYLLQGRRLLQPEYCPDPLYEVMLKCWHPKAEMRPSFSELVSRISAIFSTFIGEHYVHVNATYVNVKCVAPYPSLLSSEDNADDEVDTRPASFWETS
Chain of Platelet-derived growth factor receptor alpha (Homo sapiens) (P16234 whole entry): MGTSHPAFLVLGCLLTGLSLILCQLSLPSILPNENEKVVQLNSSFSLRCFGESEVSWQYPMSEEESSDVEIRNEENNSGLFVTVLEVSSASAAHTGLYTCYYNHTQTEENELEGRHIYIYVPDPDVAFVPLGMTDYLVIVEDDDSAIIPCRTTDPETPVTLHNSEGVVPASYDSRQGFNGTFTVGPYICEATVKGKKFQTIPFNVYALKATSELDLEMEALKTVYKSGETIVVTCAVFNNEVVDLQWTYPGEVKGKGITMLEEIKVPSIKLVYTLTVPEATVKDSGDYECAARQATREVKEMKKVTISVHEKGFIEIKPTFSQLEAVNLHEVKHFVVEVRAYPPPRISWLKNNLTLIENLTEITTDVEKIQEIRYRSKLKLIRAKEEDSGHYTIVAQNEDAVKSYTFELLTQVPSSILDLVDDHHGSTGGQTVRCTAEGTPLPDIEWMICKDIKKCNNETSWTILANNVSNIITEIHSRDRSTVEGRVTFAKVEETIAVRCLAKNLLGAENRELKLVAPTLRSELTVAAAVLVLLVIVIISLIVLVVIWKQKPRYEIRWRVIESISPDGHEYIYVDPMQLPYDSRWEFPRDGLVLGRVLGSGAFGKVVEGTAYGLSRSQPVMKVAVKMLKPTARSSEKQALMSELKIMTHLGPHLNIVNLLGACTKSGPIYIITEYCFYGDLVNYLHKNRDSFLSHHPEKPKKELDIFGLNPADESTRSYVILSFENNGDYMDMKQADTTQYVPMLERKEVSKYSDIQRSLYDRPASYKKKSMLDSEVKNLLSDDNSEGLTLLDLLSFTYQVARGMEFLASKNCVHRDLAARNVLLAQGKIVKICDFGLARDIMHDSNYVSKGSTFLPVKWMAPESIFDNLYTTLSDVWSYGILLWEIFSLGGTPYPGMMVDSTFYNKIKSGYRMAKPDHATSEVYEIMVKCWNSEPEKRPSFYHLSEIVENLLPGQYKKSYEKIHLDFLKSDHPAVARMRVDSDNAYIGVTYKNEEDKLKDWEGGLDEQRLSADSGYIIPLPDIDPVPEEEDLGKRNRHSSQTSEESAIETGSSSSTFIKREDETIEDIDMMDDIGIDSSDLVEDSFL

| IC50 (cells [11]) [nM] | inhibition [12] [%] | IC50 (K562) [nM] | IC50 (cells [13]) [nM] | inhibition [14] [%] | Drug uptake (Mus musculus [16]) [%] | SMILES | inhibition [1] [%] | inhibition [2] [%] | inhibition [3] [%] | inhibition [4] [%] | inhibition [5] [%] | inhibition [6] [%] | inhibition [7] [%] | inhibition [8] [%] | inhibition [9] [%] | inhibition [10] [%] | Activity (Mus musculus [15]) |
| --- | --- | --- | --- | --- | --- | --- | --- | --- | --- | --- | --- | --- | --- | --- | --- | --- | --- |
| – | – | – | – | – | – | CN[C@@H]1C[C@H]2O[C@@](C)([C@@H]1OC)n1c3ccccc3c3c4c(c5c6ccccc6n2c5c31)C(=O)NC4 | 89.8 | 94.1 | 92.6 | 90 | 96.4 | 92.5 | 95.3 | 96.4 | 89.3 | 88.4 | – |
| 1.1 | -5.6 | 1.1 | 0.1 | 16 | – | Cc1nc(Nc2ncc(C(=O)Nc3c(C)cccc3Cl)s2)cc(N2CCN(CCF)CC2)n1 | 97.5 | 97 | 98.1 | 7.2 | 83.1 | 98.1 | 23.1 | 0.3 | 95.2 | 86 | Non-toxic |
| 1.2 | – | 1 | 0.07 | – | – | Cc1nc(Nc2ncc(C(=O)Nc3c(C)cccc3Cl)s2)cc(N2CCN(CCO)CC2)n1 [DASATINIB] | – | – | – | – | – | – | – | – | – | – | – |
| – | – | – | – | – | 1.1 | Cc1nc(Nc2ncc(C(=O)Nc3c(C)cccc3Cl)s2)cc(N2CCN(CC[18F])CC2)n1 | – | – | – | – | – | – | – | – | – | – | – |
